Results reported in ChEMBL document CHEMBL2093137, “WHO-TDR NTD Screening”.
Converted amounts (≈) assume the structure as drawn.

Legend:
[1] = WHO-TDR: Cytotoxicity; assay type: toxicity, cell-based; details: human, MRC5 cells
[2] = tested on: Plasmodium falciparum K1; assay: WHO-TDR: Malaria; assay type: functional, organism-based, Homo sapiens; details: Erythrocyte
Method in brief: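 Previously published standard procedures, including a reference drug as positive control, were used to screen whole Plasmodium falciparum K1 parasites inside human red blood cells. IC50 is the measure of antiplasmodial potency. The compounds were a 10,000-member diverse Life Chemicals library.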

[3] = tested on: Trypanosoma cruzi; assay: WHO-TDR: Chagas disease; assay type: functional, organism-based, Homo sapiens; details: MRC5
Method in brief: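 Intracellular amastigotes of the Trypanosoma cruzi Tulahuen CL2 beta-galactosidase strain, grown in MRC-5SV2 human lung fibroblast host cells, were tested in a whole-organism screen. The compounds came from a 10,000-member diverse Life Chemicals library that had been filtered for drug-likeness and reactive groups. Previously published standard procedures were followed, with a reference drug as positive control, and potency is reported as IC50.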

[4] = tested on: Trypanosoma brucei brucei; assay: WHO-TDR: Human African Trypanosomiasis (HAT); assay type: functional, organism-based; details: Squib-427
Method in brief: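 In this whole-organism screen, the target was the bloodstream form of Trypanosoma brucei, strain Squib 427. A diverse set of 10,000 compounds from Life Chemicals, previously filtered for drug-likeness and reactive groups, was assayed by standard published procedures using reference drugs as positive controls. Each value is an IC50 for antiparasitic potency.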

[5] = tested on: Leishmania infantum; assay: WHO-TDR: Leishmaniasis; assay type: functional, organism-based, Mus musculus; details: Macrophage
Method in brief: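 Intracellular amastigotes of Leishmania infantum MHOM/MA(BE)/67, hosted in murine peritoneal macrophages, were exposed to compounds from a 10,000-member diverse library supplied by Life Chemicals. The library had been filtered for drug-likeness and reactive groups. The reported IC50 expresses antiparasitic potency.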

[6] = tested on: Schistosoma mansoni; assay: WHO-TDR: Schistosomiasis; assay type: functional; set-up: concentration or dose not given beside the values
Method in brief: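 Larval and/or adult Schistosoma mansoni (Puerto Rican strain) were tested whole against 10,000 diverse compounds from Life Chemicals. The procedure was a previously published standard one, using a reference drug as positive control. Results are expressed as percent inhibition and IC50.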

[7] = tested on: Onchocerca ochengi; assay: (§1) WHO-TDR: Onchocerciasis; assay type: functional; set-up: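 at 12.5 µM on microfilariae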
Method in brief: (§2)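 Onchocerca ochengi or Onchocerca lienalis, animal pathogens used as surrogates for the human parasite, were screened as whole microfilariae against a 10,000-compound diverse library from Life Chemicals. The reported measures of activity are percent inhibition and IC50.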

[8] = tested on: Onchocerca ochengi; assay: as §1; assay type: functional; set-up: concentration or dose not given beside the values; method in brief: as §2; remark: listed apart in the source

| IC50 [2] | IC50 [4] | IC50 [5] | SMILES | IC50 [1] | IC50 [3] | % Inhibition [6] | % Inhibition [7] | % Inhibition [8] |
| --- | --- | --- | --- | --- | --- | --- | --- | --- |
| > 12.7 µg/mL | 4.11 µg/mL (≈ 9.71 µM) | > 12.7 µg/mL | Cc1cccc(NC(=O)Cn2cc(S(=O)(=O)c3ccc(F)cc3)c3ccccc32)n1 | > 12.7 µg/mL | 4.41 µg/mL (≈ 10.4 µM) | 0% | 100% | 0% |
| > 13.4 µg/mL | > 13.4 µg/mL | 0.695 µg/mL (≈ 1.55 µM) | O=C(CN1CCC(C(=O)Nc2ccc(Oc3ccccc3)cc2)CC1)Nc1ccc(F)cc1 | > 13.4 µg/mL | > 13.4 µg/mL | 0% | 0% | 0% |
| > 12.3 µg/mL | > 12.3 µg/mL | 0.638 µg/mL (≈ 1.55 µM) | COc1ccc2oc(-c3csc(NC(=O)c4cccc(OC)c4OC)n3)cc2c1 | > 12.3 µg/mL | > 12.3 µg/mL | 0% | 0% | 0% |
| > 13 µg/mL | > 13 µg/mL | > 13 µg/mL | Cc1ccc(NC(=O)CN2CCC(C(=O)NCCc3c[nH]c4ccccc34)CC2)c(C)c1 | > 13 µg/mL | 4.92 µg/mL (≈ 11.4 µM) | 0% | 100% | 0% |
| > 8.38 µg/mL | 2.65 µg/mL (≈ 9.49 µM) | > 8.38 µg/mL | CC(C)c1ccc(NC(=O)c2n[nH]c3ccccc23)cc1 | > 8.38 µg/mL | 2.58 µg/mL (≈ 9.23 µM) | 0% | 100% | 0% |
| 3.56 µg/mL (≈ 8.35 µM) | 4.14 µg/mL (≈ 9.71 µM) | 1.9 µg/mL (≈ 4.46 µM) | CN1CCN(C(CNC(=O)COc2ccccc2F)c2ccc3c(c2)CCN3C)CC1 (stereo not given) | > 12.8 µg/mL | > 12.8 µg/mL | 0% | 0% | 0% |

Second part, the molecule before the results:

| SMILES | IC50 [2] | IC50 [4] | IC50 [5] | IC50 [1] | IC50 [3] | % Inhibition [6] | % Inhibition [7] | % Inhibition [8] |
| --- | --- | --- | --- | --- | --- | --- | --- | --- |
| O=C(CC1CSc2nccc(=O)n21)Nc1cc(C(F)(F)F)cc(C(F)(F)F)c1 (stereo not given) | > 12.7 µg/mL | > 12.7 µg/mL | > 12.7 µg/mL | > 12.7 µg/mL | > 12.7 µg/mL | 0% | 100% | 0% |
| Cc1cc(=O)[nH]c(-n2nc(C)cc2NC(=O)c2c(F)cccc2Cl)n1 | 3.62 µg/mL (≈ 10 µM) | 1.96 µg/mL (≈ 5.43 µM) | 5.62 µg/mL (≈ 15.5 µM) | 0.39 µg/mL (≈ 1.08 µM) | 0.331 µg/mL (≈ 0.915 µM) | 0% | 0% | 0% |
| Cc1cc(NC(=O)COc2ccc(Cl)cc2)n(-c2nc(C)c(C)c(=O)[nH]2)n1 | 2.07 µg/mL (≈ 5.33 µM) | 0.377 µg/mL (≈ 0.971 µM) | > 11.6 µg/mL | 0.338 µg/mL (≈ 0.872 µM) | 0.359 µg/mL (≈ 0.926 µM) | 0% | 50% | 0% |
| CC1CCN(C(C)CNC(=O)Nc2ccc(C(F)(F)F)cc2)CC1 (stereo not given) | 0.869 µg/mL (≈ 2.53 µM) | 0.333 µg/mL (≈ 0.971 µM) | 3.33 µg/mL (≈ 9.71 µM) | 8.41 µg/mL (≈ 24.5 µM) | 3.26 µg/mL (≈ 9.49 µM) | 25% | 100% | 100% |
| CN1CCCc2cc(C(CNC(=O)c3ccc4c(c3)OCO4)N3CCOCC3)ccc21 (stereo not given) | > 12.7 µg/mL | > 12.7 µg/mL | > 12.7 µg/mL | 11.2 µg/mL (≈ 26.3 µM) | 4.94 µg/mL (≈ 11.7 µM) | 0% | 100% | 0% |
| Cc1cc(NC(=O)C2(c3ccc(Cl)cc3)CCCC2)n(-c2nc3c(c(=O)[nH]2)CCC3)n1 | 0.644 µg/mL (≈ 1.47 µM) | 0.42 µg/mL (≈ 0.959 µM) | > 13.1 µg/mL | 0.338 µg/mL (≈ 0.772 µM) | 0.37 µg/mL (≈ 0.844 µM) | 56.7% | 0% | 0% |
| CN1CCCc2cc(C(CNC(=O)COc3ccc(Cl)cc3)N3CCCC3)ccc21 (stereo not given) | > 12.8 µg/mL | 0.411 µg/mL (≈ 0.96 µM) | 4.16 µg/mL (≈ 9.71 µM) | > 12.8 µg/mL | 4.46 µg/mL (≈ 10.4 µM) | 25% | 0% | 0% |
| C=CCN1C(=O)C(C)(C)COc2cc(NS(=O)(=O)C3CCCCC3)ccc21 | > 11.8 µg/mL | 3.72 µg/mL (≈ 9.49 µM) | > 11.8 µg/mL | > 11.8 µg/mL | 8.42 µg/mL (≈ 21.4 µM) | 0% | 100% | 60% |
| Cc1ccc(S(=O)(=O)N2CCCCC2CC(=O)Nc2ccc(F)c(C(F)(F)F)c2)cc1 (stereo not given) | > 13.8 µg/mL | 6.11 µg/mL (≈ 13.3 µM) | > 13.8 µg/mL | > 13.8 µg/mL | 0.889 µg/mL (≈ 1.94 µM) | 0% | 0% | 0% |
